# What was measured:
# Type in all cases: functional, cell-based
# CAL-27 = test: Antiproliferative activity against human CAL-27 cells after 10 days; conditions: CAL-27, 240 h
# Method in brief: (§1)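 Tested as part of a 240-line cancer cell panel (Eurofins Oncopanel); all lines were mycoplasma-negative and STR-verified. Cells were exposed to a compound concentration series in 2D culture for 10 days. The highest concentration was 10 μM or 25 μM, depending on the inhibitor. Antiproliferative IC50 was derived from the mean of three biological replicates.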
# Caov-3 cell line = test: Antiproliferative activity against human Caov-3 cells after 10 days; conditions: Caov-3, 240 h
# Method in brief: (§2)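 10-day 2D proliferation screen of a broad cancer cell panel (about 240 lines, Eurofins Oncopanel). All lines were mycoplasma negative and STR verified. Compounds were dosed up to a top concentration of 10 μM or 25 μM, depending on the inhibitor. Anti-proliferative IC50 values are the average of three biological replicates.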
# PANC-1 = test: Antiproliferative activity against human PANC-1 cells after 10 days; conditions: PANC-1, 240 h
# Method in brief: (§3)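 Broad cancer cell line panel (Eurofins Oncopanel, about 240 lines; mycoplasma negative, STR verified) grown in 2D culture and exposed to compound in a 10-day proliferation assay. The top concentration was 10 μM for the SMYD2 inhibitor series and 25 μM for the SMYD3 inhibitor. The proliferative IC50 is taken from concentration-response data, each value the mean of three biological replicates.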
# RKO = test: Antiproliferative activity against human RKO cells after 10 days; conditions: 240 h; method in brief: as §3
# AN3-CA = test: Antiproliferative activity against human AN3-CA cells after 10 days; conditions: 240 h; method in brief: as §1
# KLE = test: Antiproliferative activity against human KLE cells after 10 days; conditions: 240 h; method in brief: as §3
# RD = test: Antiproliferative activity against human RD cells after 10 days; conditions: 240 h; method in brief: as §3
# Ramos = test: Antiproliferative activity against human Ramos cells after 10 days; conditions: 240 h
# SK-MEL-1 = test: Antiproliferative activity against human SK-MEL-1 cells after 10 days; conditions: SK-MEL-1, 240 h
# A204 = test: Antiproliferative activity against human A204 cells after 10 days; conditions: A204, 240 h; method in brief: as §1
# ACHN = test: Antiproliferative activity against human ACHN cells after 10 days; conditions: 240 h; method in brief: as §1
# CAKI-1 = test: Antiproliferative activity against human CAKI-1 cells after 10 days; conditions: CAKI-1, 240 h; method in brief: as §1
# CCF-STTG1 = test: Antiproliferative activity against human CCF-STTG1 cells after 10 days; conditions: CCF-STTG1, 240 h
# Method in brief: (§4)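 Cell lines run in the Eurofins Oncopanel broad cancer panel, all mycoplasma-negative and STR-verified. Cells were exposed to a compound concentration series in a 10-day proliferation assay, and an anti-proliferative IC50 was derived. Values are the mean of three biological replicates.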
# 647-V = test: Antiproliferative activity against human 647-V cells after 10 days; conditions: 240 h
# Method in brief: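 Tested in the Eurofins Oncopanel of about 240 cancer cell lines, all mycoplasma-negative and STR-verified. Cells were exposed to compound for 10 days in 2D culture, and a proliferative IC50 was derived from the concentration series. The highest concentration tested was 10 μM in the SMYD2 inhibitor screen and 25 μM in the SMYD3 inhibitor screen. Values are means of three biological replicates.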
# SK-MES-1 = test: Antiproliferative activity against human SK-MES-1 cells after 10 days; conditions: SK-MES-1, 240 h
# MES-SA = test: Antiproliferative activity against human MES-SA cells after 10 days; conditions: 240 h; method in brief: as §3
# COR-L23 = test: Antiproliferative activity against human COR-L23 cells after 10 days; conditions: COR-L23, 240 h; method in brief: as §2
# SW837 = test: Antiproliferative activity against human SW837 cells after 10 days; conditions: SW837, 240 h
# CGTH-W-1 = test: Antiproliferative activity against human CGTH-W-1 cells after 10 days; conditions: CGTH-W-1, 240 h; method in brief: as §1
# SW982 = test: Antiproliferative activity against human SW982 cells after 10 days; conditions: SW982, 240 h
# BeWo = test: Antiproliferative activity against human BeWo cells after 10 days; conditions: 240 h; method in brief: as §1
# OE19 = test: Antiproliferative activity against human OE19 cells after 10 days; conditions: OE19, 240 h; method in brief: as §3
# SJRH30 = test: Antiproliferative activity against human SJRH30 cells after 10 days; conditions: SJRH30, 240 h
# HT-1080 = test: Antiproliferative activity against human HT-1080 cells after 10 days; conditions: HT-1080, 240 h; method in brief: as §2
# D283 Med = test: Antiproliferative activity against human D283 Med cells after 10 days; conditions: 240 h; method in brief: as §2
# U-266 = test: Antiproliferative activity against human U266B1 cells after 10 days; conditions: U-266, 240 h
# SW1783 = test: Antiproliferative activity against human SW1783 cells after 10 days; conditions: SW1783, 240 h
# Calu-6 = test: Antiproliferative activity against human Calu-6 cells after 10 days; conditions: Calu-6, 240 h; method in brief: as §2
# DLD-1 = test: Antiproliferative activity against human DLD-1 cells after 10 days; conditions: DLD-1, 240 h; method in brief: as §2
# DMS-53 = test: Antiproliferative activity against human DMS-53 cells after 10 days; conditions: DMS-53, 240 h; method in brief: as §2
# ES-2 = test: Antiproliferative activity against human ES2 cells after 10 days; conditions: ES-2, 240 h; method in brief: as §2
# SW 962 = test: Antiproliferative activity against human SW 962 cells after 10 days; conditions: SW 962, 240 h
# BXPC-3 = test: Antiproliferative activity against human BXPC-3 cells after 10 days; conditions: BXPC-3, 240 h; method in brief: as §1
# G-402 = test: Antiproliferative activity against human G-402 cells after 10 days; conditions: G-402, 240 h; method in brief: as §2
# NCI-H747 = test: Antiproliferative activity against human NCI-H747 cells after 10 days; conditions: NCI-H747, 240 h; method in brief: as §3
# BV-173 = test: Antiproliferative activity against human BV-173 cells after 10 days; conditions: BV-173, 240 h; method in brief: as §1
# JEG-3 = test: Antiproliferative activity against human JEG-3 cells after 10 days; conditions: JEG-3, 240 h; method in brief: as §4
# AU565 = test: Antiproliferative activity against human AU565 cells after 10 days; conditions: AU565, 240 h; method in brief: as §1
# SW 954 = test: Antiproliferative activity against human SW 954 cells after 10 days; conditions: SW 954, 240 h
# BFTC-905 = test: Antiproliferative activity against human BFTC-905 cells after 10 days; conditions: BFTC-905, 240 h; method in brief: as §1
# Daoy = test: Antiproliferative activity against human Daoy cells after 10 days; conditions: 240 h; method in brief: as §2
# DoTc2-4510 = test: Antiproliferative activity against human DoTc2-4510 cells after 10 days; conditions: DoTc2-4510, 240 h; method in brief: as §2
# NCI-H661 = test: Antiproliferative activity against human NCI-H661 cells after 10 days; conditions: NCI-H661, 240 h; method in brief: as §3
# T98G = test: Antiproliferative activity against human T98G cells after 10 days; conditions: 240 h
# RPMI-7951 = test: Antiproliferative activity against human RPMI-7951 cells after 10 days; conditions: RPMI-7951, 240 h
# SW1417 = test: Antiproliferative activity against human SW1417 cells after 10 days; conditions: SW1417, 240 h
smiles,measurement,setting,value
Cc1cn(CCN2CCN(c3ccccc3-c3cc(C#N)cc(C(=O)NCCCN4CCCC4)c3)CC2)c2ccccc12,IC50,CAL-27,2.52 µM
same,IC50,Caov-3 cell line,2.6 µM
same,IC50,PANC-1,2.87 µM
same,IC50,RKO,1.04 µM
same,IC50,AN3-CA,2.42 µM
same,IC50,KLE,3.21 µM
same,IC50,RD,0.954 µM
same,IC50,Ramos,1.04 µM
same,IC50,SK-MEL-1,1.9 µM
same,IC50,A204,1.35 µM
same,IC50,ACHN,3.21 µM
same,IC50,CAKI-1,2.79 µM
same,IC50,CCF-STTG1,5.82 µM
same,IC50,647-V,1.48 µM
same,IC50,SK-MES-1,1.18 µM
same,IC50,MES-SA,2.3 µM
same,IC50,COR-L23,2.21 µM
same,IC50,SW837,3.69 µM
same,IC50,CGTH-W-1,2.87 µM
same,IC50,SW982,5.79 µM
same,IC50,BeWo,2.88 µM
same,IC50,OE19,2.52 µM
same,IC50,SJRH30,1.23 µM
same,IC50,HT-1080,1.98 µM
same,IC50,D283 Med,2.51 µM
same,IC50,U-266,1.26 µM
same,IC50,SW1783,2.96 µM
same,IC50,Calu-6,3.68 µM
same,IC50,DLD-1,3.4 µM
same,IC50,DMS-53,3.17 µM
same,IC50,ES-2,1.32 µM
same,IC50,SW 962,3.38 µM
same,IC50,BXPC-3,2.87 µM
same,IC50,G-402,2.19 µM
same,IC50,NCI-H747,2.32 µM
same,IC50,BV-173,1.33 µM
same,IC50,JEG-3,1.5 µM
same,IC50,AU565,1.25 µM
same,IC50,SW 954,4.07 µM
same,IC50,BFTC-905,2.5 µM
same,IC50,Daoy,3.67 µM
same,IC50,DoTc2-4510,1.07 µM
same,IC50,NCI-H661,3.39 µM
same,IC50,T98G,5.87 µM
same,IC50,RPMI-7951,2.05 µM
same,IC50,SW1417,3.23 µM
